Reference: the array DNA melting data of Ke et al. (doi:10.1101/2024.01.08.574731)

What was measured:
[1] = folding enthalpy; higher = less favourable; fluorescence melt of hairpins on a sequencing array, two-state fit; details: sodium 0.088 M
How it was run: (§1)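 Two-state fits, bootstrapped, provided melting temperature and folding enthalpy from Cy3 fluorescence normalised to pre-quench Cy3 and to control constructs. Library hairpins with annealed Cy3 and quencher oligos were imaged on a sequenced MiSeq flow cell in 50 mM Na-HEPES pH 8.0, 25 mM NaCl, at 2.5 °C intervals up to 60 °C. Four replicates were combined with inverse-variance weighting. A 9.35 °C upward shift was applied to fitted temperatures to match UV melts.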

[2] = melting temperature; fluorescence melt of hairpins on a sequencing array, two-state fit, raised by 9.35 °C to match UV melts; details: sodium 0.088 M
How it was run: as §1

Sequence	folding enthalpy [1]	Tm [2]
GAACTGGAAACAGTTC ((((((....))))))	-32.4 kcal/mol	53.9 °C
GAACTGGGAAACCAGTTC (((((((....)))))))	-40.7 kcal/mol	61.7 °C
GAACTTGGAAACAAGTTC (((((((....)))))))	-39 kcal/mol	57.4 °C
GAAGACGAAAGTCAATTC ((((((....)))..)))	-15.5 kcal/mol	32.9 °C
GAAGACGAAAGTCATTTC ((((((....)))..)))	-8.24 kcal/mol	23.9 °C
GAAGACGAAAGTCGCTTC ((((((....)))..)))	-22.6 kcal/mol	47.1 °C
GAAGATGAAAATCTTC ((((((....))))))	-28.1 kcal/mol	48.4 °C
GAAGCACGAAAGTGTTC (((.(((....))))))	-13.4 kcal/mol	36.1 °C
GAAGCCCCGAAAGGGTTC (((..(((....))))))	-14.3 kcal/mol	36.9 °C
GAAGCCCGAAAGGGATTC (((.(((....))).)))	-42.4 kcal/mol	61.4 °C
GAAGCCCGAAAGGGGTTC (((.(((....))).)))	-36.8 kcal/mol	67.7 °C
GAAGCCCGAAAGGGTTC (((.(((....))))))	-16 kcal/mol	47.7 °C
GAAGCCGAAAGGCACTTC ((((((....)))..)))	-12 kcal/mol	42.4 °C
GAAGCCGAAAGGCCATTC ((((((....)))..)))	-8.97 kcal/mol	28 °C
GAAGCCGAAAGGCCTTC ((((((....))).)))	-16.2 kcal/mol	48.8 °C
GAAGCCGAAAGGCCTTTC ((((((....)))..)))	-9.88 kcal/mol	35.9 °C
GAAGCCGAAAGGCGCTTC ((((((....)))..)))	-14.1 kcal/mol	56.2 °C
GAAGCGACGAAAGTCTTC (((..(((....))))))	-9.61 kcal/mol	27.9 °C
GAAGCGCGAAAGCGTTTC (((.(((....))).)))	-23.1 kcal/mol	56 °C
GAAGCGGGAAACCACTTC ((((.((....)).))))	-32.1 kcal/mol	41.8 °C
GAAGCGGGAAACTGCTTC (((((.(....).)))))	-40.4 kcal/mol	53 °C
GAAGCTGGAAACGGCTTC (((((.(....).)))))	-42.9 kcal/mol	53.4 °C
GAAGCTGGAAACGGTTTC (((.(.(....).).)))	-10.3 kcal/mol	26 °C

Sequence	folding enthalpy [1]	Tm [2]
GAAGGACCGAAAGGTTTC (((..(((....))))))	-10.4 kcal/mol	24 °C
GAAGGACGAAAGTCATTC (((.(((....))).)))	-30.8 kcal/mol	52.1 °C
GAAGGCGAAAGCCCTTC ((((((....))).)))	-15.3 kcal/mol	52.1 °C
GAAGGCGAAAGCCCTTTC ((((((....)))..)))	-10 kcal/mol	37.6 °C
GAAGGCGCGAAAGCGTTC (((..(((....))))))	-9.37 kcal/mol	30.9 °C
GAAGGCGGAAACGTCTTC ((((.((....)).))))	-45.1 kcal/mol	53.1 °C
GAAGGGGGAAACCCCTCC (.(((((....))))).)	-13.1 kcal/mol	36.5 °C
GAAGGGGGAAACCTCTTC ((((.((....)).))))	-27.7 kcal/mol	43.1 °C
GAAGGGGGAAACTCCTTC (((((.(....).)))))	-25.6 kcal/mol	45.6 °C
GAAGGTGCGAAAGCATTC (((..(((....))))))	-6.16 kcal/mol	18.4 °C
GAAGGTGGAAACACCTTC (((((((....)))))))	-37.7 kcal/mol	64.6 °C
GAAGGTGGAAACATCTTC ((((.((....)).))))	-30.8 kcal/mol	41.6 °C
GAAGGTGGAAACGTCTTC ((((..(....)..))))	-33 kcal/mol	36.2 °C
GAAGTACGAAAGTAGTTC (((.(((....))).)))	-34.8 kcal/mol	46.8 °C
GAAGTACGAAAGTATTTC (((.(((....))).)))	-28.9 kcal/mol	40.5 °C
GAAGTAGGAAACTGCTTC ((((.((....)).))))	-34.4 kcal/mol	43.3 °C
GAAGTCCGAAAGGAATTC (((.(((....))).)))	-30.9 kcal/mol	50.1 °C
GAAGTGACGAAAGTCTTC (((..(((....))))))	-8.64 kcal/mol	27.8 °C
GAAGTGCGAAAGCAATTC (((.(((....))).)))	-28.2 kcal/mol	52.8 °C
GAAGTGGGAAACTACTTC (((((.(....).)))))	-37.4 kcal/mol	43.1 °C
GAAGTGGGAAACTGCTTC ((((..(....)..))))	-26.1 kcal/mol	39.6 °C
GAAGTTGGAAACAACTCC (.(((((....))))).)	-19.2 kcal/mol	34.1 °C
GAAGTTGGAAACAATTTC (((.(((....))).)))	-20.4 kcal/mol	35 °C

Sequence	folding enthalpy [1]	Tm [2]
GAAGTTGGAAACGACTTC (((((.(....).)))))	-39 kcal/mol	47.4 °C
GAATAAGGAAACTTGTTC (((.(((....))).)))	-17 kcal/mol	29.6 °C
GAATACGAAAGTATTTC ((((((....))).)))	-15.8 kcal/mol	38.3 °C
GAATACGCGAAAGCGTTC (((..(((....))))))	-7.08 kcal/mol	26.7 °C
GAATACGGAAACGTACTC ((.((((....)))).))	-9.11 kcal/mol	28.4 °C
GAATATGGAAACATGTTC (((.(((....))).)))	-32.6 kcal/mol	37.6 °C
GAATCAGGAAACTGATCC (.(((((....))))).)	-15.4 kcal/mol	32.6 °C
GAATCAGGAAACTGGTTC (((.(((....))).)))	-31.2 kcal/mol	42.6 °C
GAATCCCGAAAGGGCTTC (((.(((....))).)))	-19.1 kcal/mol	41.9 °C
GAATCCCGAAAGGGTTC (((.(((....))))))	-17.9 kcal/mol	48.1 °C
GAATCCGAAAGGATTTTC ((((((....)))..)))	-15.7 kcal/mol	48.9 °C
GAATCCGGAAACGGACTC ((.((((....)))).))	-17.9 kcal/mol	36.2 °C
GAATCGGGAAACCGATCC (.(((((....))))).)	-15.6 kcal/mol	39 °C
GAATGAGAAATCATTC ((((((....))))))	-26.8 kcal/mol	43 °C
GAATGAGGAAACTTATTC ((((.((....)).))))	-20.4 kcal/mol	29.6 °C
GAATGCCGAAAGGCGTTC (((.(((....))).)))	-27.7 kcal/mol	61.6 °C
GAATGCGAAAGCAAATTC ((((((....)))..)))	-18.9 kcal/mol	33.6 °C
GAATGCGAAAGCACATTC ((((((....)))..)))	-13.2 kcal/mol	31.3 °C
GAATGCGAAAGCACCTTC ((((((....)))..)))	-11.2 kcal/mol	33.2 °C
GAATGCGAAAGCAGATTC ((((((....)))..)))	-15.6 kcal/mol	43.2 °C
GAATGCGGAAACGCATCC (.(((((....))))).)	-11.6 kcal/mol	42.5 °C
GAATGCGGAAACGCGTTC (((.(((....))).)))	-37.5 kcal/mol	54.2 °C
GAATGGAAACATTC (((((....)))))	-24.9 kcal/mol	40.6 °C

Sequence	folding enthalpy [1]	Tm [2]
GAATGGCGAAAGCCGTTC (((.(((....))).)))	-22.4 kcal/mol	58.1 °C
GAATGGCGAAAGCCTTTC (((.(((....))).)))	-21 kcal/mol	47.2 °C
GAATGGGAAACCATTC ((((((....))))))	-37.9 kcal/mol	51.7 °C
GAATGGGGAAACCTATTC ((((.((....)).))))	-31.6 kcal/mol	37.9 °C
GAATGGGGAAACCTGTTC (((..((....))..)))	-13.1 kcal/mol	29.9 °C
GAATTACGAAAGTACTTC (((.(((....))).)))	-20.1 kcal/mol	32.5 °C
GAATTACGAAAGTAGTTC (((.(((....))).)))	-31.5 kcal/mol	42.6 °C
GAATTCGCGAAAGCGTTC (((..(((....))))))	-6.23 kcal/mol	19.9 °C
GAATTCGGAAACGAATCC (.(((((....))))).)	-16.6 kcal/mol	36.8 °C
GAATTCGGAAACGAATTC (((((((....)))))))	-35 kcal/mol	58.6 °C
GAATTCGGAAACGGATTC ((((.((....)).))))	-36.2 kcal/mol	45.4 °C
GAATTGGGAAACCAATCC (.(((((....))))).)	-14.6 kcal/mol	29.8 °C
GAATTGGGAAACCAGTTC (((.(((....))).)))	-30.1 kcal/mol	39.4 °C
GACAAAGCGAAAGCTGTC (((..(((....))))))	-19.7 kcal/mol	50.6 °C
GACAACACGAAAGTGGTC (((..(((....))))))	-16 kcal/mol	39.8 °C
GACAACGAAAGTTAAGTC ((((((....)))..)))	-14.7 kcal/mol	33.2 °C
GACAACGAAAGTTGAGTC ((((((....)))..)))	-11.2 kcal/mol	34.8 °C
GACAACGAAAGTTGGGTC ((((((....)))..)))	-15.7 kcal/mol	49.8 °C
GACAAGACGAAAGTCGTC (((..(((....))))))	-13.1 kcal/mol	40.8 °C
GACAAGCGAAAGCTAGTC (((.(((....))).)))	-23 kcal/mol	52 °C
GACAAGGCGAAAGCCGTC (((..(((....))))))	-8.66 kcal/mol	40.9 °C
GACAAGGGAAACCTTGCC (.(((((....))))).)	-14.8 kcal/mol	42 °C
